Source: article PMC9729583 (Antiviral Research, 2022)
Read-outs that look alike come from different tables or passages of the source.

Tests used:
[1] = PrestoBlue cytotoxicity assay; format: cell-based, human; conditions: human, Calu-3 cells
In short: (§1)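 Calu-3 cells were grown per ATCC recommendations and seeded in 96-well plates. After 24 h, medium was replaced with serially diluted test compound for 48 h. Cells were then incubated 2 h with 5% PrestoBlue and fluorescence read at ex 555/em 585 nm. Viability was expressed as % of vehicle-treated cells. At least three independent experiments were run.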

mNG-SARS-CoV-2 [2] = test: microbe, parasite or virus in culture; format: cell-based
mNG-SARS-CoV-2 [3] = test: microbe, parasite or virus in culture; format: cell-based; conditions: for inhibition at 50 µM: Severe acute respiratory syndrome coronavirus 2, Calu-3; for % Inhibition: 50 µM
Calu-3 cells = test: PrestoBlue cytotoxicity assay; format: cell-based, human; conditions: Calu-3, 48 h incubation
In short: as §1

SARS-CoV-2 Omicron BA.1 = test: dose-response against SARS-CoV-2 Omicron BA.1 in Calu-3 cells; format: cell-based
wild-type SARS-CoV-2 [4] = conditions: cited from earlier work
wild-type SARS-CoV-2 [5] = conditions: Huh-7.5 cells ref Dittmar et al., 2021; cited from earlier work
mNG-SARS-CoV-2 [6] = test: microbe, parasite or virus in culture; format: cell-based; remark: listed apart in the source
3CLpro = 3CLpro (Severe acute respiratory syndrome coronavirus 2, UniProt P0DTD1); test: 3CLpro enzymatic assay; format: biochemical, SARS-CoV-2; conditions: data not shown
[7] = Severe acute respiratory syndrome coronavirus 2, Calu-3
[8] = Severe acute respiratory syndrome coronavirus 2, Calu-3, read-out: BA.1 (EC50) Nuc, Calu-3, nucleocapsid staining
[9] = Severe acute respiratory syndrome coronavirus 2, Calu-3, read-out: BA.1 (EC50) dsRNA, Calu-3, dsRNA staining

| Compound | EC50 (mNG-SARS-CoV-2 [2]) [µM] | CC50 (Calu-3 cells) [µM] | % Inhibition (mNG-SARS-CoV-2 [3]) [%] | other results |
| --- | --- | --- | --- | --- |
| CC(C)=CCc1cc(-c2coc3c(CC=C(C)C)c(O)ccc3c2=O)ccc1O [erysubin F] |  |  |  | CC50 at 48 h [1]: > 100 µM; EC50 (mNG-SARS-CoV-2 [2]; [7]): 45.6 µM; inhibition at 50 µM (mNG-SARS-CoV-2 [3]): 100% |
| COc1c2ccoc2c(OCC=C(C)C)c2oc(=O)ccc12 [phellopterin] | 6.35 |  |  | CC50 at 48 h [1]: 93 µM; inhibition at 50 µM (mNG-SARS-CoV-2 [3]): 96% |
| C[C@@H]1CC[C@@]2(OC1)O[C@H]1C[C@H]3[C@@H]4CC[C@@H]5CC(=O)CC[C@]5(C)[C@H]4CC(=O)[C@]3(C)[C@@]1(O)[C@@H]2C [asparacemosone B] | 4.04 | > 100 | 83 |  |
| N[C@H](CNc1nc(-c2ccncc2)nc2sc3c(c12)CCCC3)Cc1ccccc1 [CRT0066854] |  |  |  | EC50 (SARS-CoV-2 Omicron BA.1; read-out: BA.1 (EC50) Nuc, Calu-3, nucleocapsid staining): 0.3 µM; EC50 (SARS-CoV-2 Omicron BA.1; read-out: BA.1 (EC50) dsRNA, Calu-3, dsRNA staining): 0.1 µM |
| CC(=O)O[C@H]1CC[C@]2(C)[C@H]3CC[C@]4(C)Oc5oc(C)cc(=O)c5C[C@H]4[C@]3(C)CC[C@H]2C1(C)C [chevalone C] | 4.14 | 93 | 100 |  |
| CC(C)C[C@H](NC(=O)OCc1ccccc1)C(=O)N[C@@H](CC1CCNC1=O)C(O)S(=O)(=O)O (stereo partly drawn) [GC376] | 0.475 |  |  | EC50 (wild-type SARS-CoV-2 [4]; Vero E6 cells ref Dampalla et al., 2021): 0.23 µM; EC50 (wild-type SARS-CoV-2 [4]; Vero E6 cells ref Fu et al., 2020): 0.7 µM |
| O=c1cc(-c2ccccc2)oc2cc(O)cc(O)c12 [chrysin] |  |  |  | CC50 at 48 h [1]: > 100 µM; EC50 (mNG-SARS-CoV-2 [2]; [7]): 18.8 µM; inhibition at 50 µM (mNG-SARS-CoV-2 [3]): 99% |
| acetyl hyrtiosal | 1.97 | > 100 | 97 |  |
| CC(=O)O[C@H]1CC[C@]2(C)[C@H]3CC[C@]4(C)Oc5cc(C)oc(=O)c5C[C@H]4[C@]3(C)CC[C@H]2C1(C)C [chevalone B] | 4.47 | > 100 | 95 |  |
| piperbonin A | 3.61 | > 100 | 100 |  |
| artahongkongene B | 22 | > 100 | 81 |  |
| CC(C)=CCc1cc([C@@H]2CC(=O)c3c(O)cc(O)c(CC=C(C)C)c3O2)cc(CC=C(C)C)c1O [5-hydroxysophoranone] | 20.2 | > 100 | 100 |  |
| CC(C)=CCC[C@](C)(O)[C@H]1CC[C@]2(C)[C@@H]1CC[C@@H]1[C@@]3(C)CCC(=O)C(C)(C)[C@@H]3CC[C@]12C [dipterocarpol] | 3.05 |  |  | CC50 at 48 h [1]: > 100 µM; inhibition at 50 µM (mNG-SARS-CoV-2 [3]): 99% |
| COc1cc([C@H]2OC[C@]3(O)[C@@H](c4ccc(O)c(OC)c4)OC[C@H]23)ccc1O [8-hydroxypinoresinol] | 24.4 | > 100 | 82 |  |
| COc1cc(-c2cc3c(c(=O)o2)C[C@]2(O)[C@@]4(C)C(=O)C=CC(C)(C)[C@]4(O)CC[C@@]2(C)O3)cc(OC)c1OC [territrem B] | 6.64 |  |  | CC50 at 48 h [1]: > 100 µM; inhibition at 50 µM (mNG-SARS-CoV-2 [3]): 100% |
| CCC(CC)COC(=O)[C@H](C)N[P@](=O)(OC[C@H]1O[C@@](C#N)(c2ccc3c(N)ncnn23)[C@H](O)[C@@H]1O)Oc1ccccc1 [RDV, remdesivir] |  |  |  | EC50 (wild-type SARS-CoV-2 [5]): 0.002 µM; EC50 (mNG-SARS-CoV-2 [6]; Severe acute respiratory syndrome coronavirus 2, Huh-7.5.1, read-out: EC50 (mNG)): 0.0036 µM; EC50 (mNG-SARS-CoV-2 [6]; Severe acute respiratory syndrome coronavirus 2, Huh-7.5.1, read-out: EC50 (nucleocapsid staining)): 0.0076 µM |

| Compound | EC50 (mNG-SARS-CoV-2 [2]) [µM] | CC50 (Calu-3 cells) [µM] | % Inhibition (mNG-SARS-CoV-2 [3]) [%] | other results |
| --- | --- | --- | --- | --- |
| 2-butylchrysin | 18 | > 100 | 95 |  |
| C=C1C[C@@]23CC[C@H]4[C@@](C)(CCC[C@@]4(C)C(=O)O)[C@@H]2CC[C@@H]1C3 [kaur-16-en-18-oic acid] | 15.1 | > 100 | 100 |  |
| asparacemosone A | 20.7 | > 100 | 95 |  |
| C/C=C(/C)C(=O)O[C@H]1C(C)=C[C@]23C(=O)[C@@H](C=C(CO)[C@@H](O)[C@]12O)[C@H]1[C@@H](C[C@H]3C)C1(C)C [PEP 005] |  |  |  | EC50 (SARS-CoV-2 Omicron BA.1; [8]): 0.7 µM; EC50 (SARS-CoV-2 Omicron BA.1; [9]): 1.5 µM |
| CC1(C)C=Cc2c(cc3occ(-c4ccc(O)cc4)c(=O)c3c2O)O1 [alpinumisoflavone] |  |  |  | CC50 at 48 h [1]: > 100 µM; inhibition at 50 µM (mNG-SARS-CoV-2 [3]): 100% |
| CC(C)=CCC/C(C)=C/Cc1c(O)cc2oc3c(O)cccc3c(=O)c2c1O [mangostinone] | 27.9 |  |  | CC50 at 48 h [1]: > 100 µM; inhibition at 50 µM (mNG-SARS-CoV-2 [3]): 92% |
| knecorticosanone G | 3.5 | > 100 | 100 |  |
| CCC/C=C/C=C/C(=O)O[C@H]1/C(=C/C(=O)OC)C[C@H]2C[C@H]([C@@H](C)O)OC(=O)C[C@H](O)C[C@@H]3C[C@H](OC(C)=O)C(C)(C)[C@](O)(C[C@@H]4C/C(=C/C(=O)OC)C[C@H](/C=C/C(C)(C)[C@]1(O)O2)O4)O3 [bryostatin, bryostatin-1] |  |  |  | EC50 (SARS-CoV-2 Omicron BA.1; [8]): 0.222 µM; EC50 (SARS-CoV-2 Omicron BA.1; [9]): 0.523 µM |
| Cn1c2ccccc2c2c3c(c4c5ccccc5n(CCC#N)c4c21)CNC3=O [Gö6976] |  |  |  | effect on SARS-CoV-2 BA.1 infection (SARS-CoV-2 Omicron BA.1): dramatic increase in susceptibility of cells to SARS-CoV-2 BA.1 |
| C=C1C[C@H]2[C@@](C)(C(=O)C(O)=C3C(C)(C)C(=O)CC[C@@]32C)[C@@H]2C(=O)O[C@@](C)(C(=O)OC)C(=O)[C@@]12C [terretonin A] | 7.31 |  |  | CC50 at 48 h [1]: > 100 µM; inhibition at 50 µM (mNG-SARS-CoV-2 [3]): 82% |
| C=CC(C)(C)c1[nH]c2ccccc2c1-c1c(O)c(OC)c2c(c1OC)O[C@H]1Nc3ccccc3[C@@]21O [giluterrin] | 5.44 | 72 |  |  |
| crotonolide F | 8.21 | > 100 | 97 |  |
| Cc1cc(O)c(C=O)c2c1C(=O)Oc1c(cc3c(c1C)C(=O)CC(C)(C)O3)O2 [mollicellin B] | 6.79 |  |  | CC50 at 48 h [1]: > 100 µM; inhibition at 50 µM (mNG-SARS-CoV-2 [3]): 100% |
| COc1ccc2c(c1)c(C1=C(c3c[nH]c4ccccc34)C(=O)NC1=O)cn2CCCN(C)C [Gö6983] |  |  |  | effect on SARS-CoV-2 BA.1 infection (SARS-CoV-2 Omicron BA.1): dramatic increase in susceptibility of cells to SARS-CoV-2 BA.1 |
| CC1(O)O[C@@H](n2c3ccccc3c3c4c(c5c6ccccc6[nH]c5c32)CNC4=O)C[C@@H](N)[C@H]1O (stereo partly drawn) [holyrine B] |  |  |  | activity against 3CLpro (3CLpro): neither holyrine A nor B presented activity against 3CLpro |
| CC(=O)O[C@@]12C[C@@H](C)[C@@]3(O)[C@@H](C=C(CO)C[C@]4(O)C(=O)C(C)=C[C@@H]34)[C@@H]1C2(C)C [prostratin] |  |  |  | EC50 (SARS-CoV-2 Omicron BA.1; [8]): 11.6 µM; EC50 (SARS-CoV-2 Omicron BA.1; [9]): 5 µM |
